# Most compounds without a hit are left out; they make up all but 2.3% or so of the library.
# pPAFAH FP inh: pPAFAH (human) enzyme inhibition; Q13093; recombinant pPAFAH, FP-rhodamine probe fluorescence polarization; inhibition, % at 3.39 µM; actives 1.5% (n = 330,000); AID 463082;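 active = inhibition above the mean inhibition across the screen plus 3 SD, cut at about 25% in these data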;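 also: inhibitors block binding of the rhodamine activity-based probe so polarization drops; 0% = enzyme with DMSO and 100% = wells lacking pPAFAH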
# SIAE primary: blocks human sialic acid acetylesterase; SIAE FP-Rh probe binding, fluorescence polarization; Q9HAT2; actives 0.69% (n = 370,000); inhibition, % at 9.66 µM;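 active = inhibition above a cutoff: mean of compounds within the control limits plus 3 SD of those, cut at about 17% in these data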;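 also: 0% = plate median of compound wells and 100% = probe without SIAE protein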
# HTRA1 inhibitor: HTRA1 (human) protease inhibition; Q92743; recombinant HTRA1, FP-rhodamine activity-based probe, fluorescence polarization; inhibition, % at 5.96 µM; actives 0.5% (n = 340,000); AID 504803; in the data active = inhibition above about 36%;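 also: 0% = enzyme with DMSO and 100% = wells lacking enzyme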
# Target sequence (Q92743 whole entry, looked up): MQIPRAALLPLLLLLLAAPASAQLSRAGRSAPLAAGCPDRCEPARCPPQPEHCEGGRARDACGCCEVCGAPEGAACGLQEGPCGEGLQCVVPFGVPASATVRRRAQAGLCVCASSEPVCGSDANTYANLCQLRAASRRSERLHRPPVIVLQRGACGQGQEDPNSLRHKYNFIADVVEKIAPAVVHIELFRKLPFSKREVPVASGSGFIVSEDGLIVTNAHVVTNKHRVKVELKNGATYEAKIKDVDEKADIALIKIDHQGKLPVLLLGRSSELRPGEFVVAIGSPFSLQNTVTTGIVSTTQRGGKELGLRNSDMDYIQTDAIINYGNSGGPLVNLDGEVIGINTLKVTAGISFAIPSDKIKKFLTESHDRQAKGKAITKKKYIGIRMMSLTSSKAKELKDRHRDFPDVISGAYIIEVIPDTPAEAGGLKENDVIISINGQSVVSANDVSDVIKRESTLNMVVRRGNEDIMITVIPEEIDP
# TCR CD3 inh: human TCR-CD3 binding inhibition. actives 0.37% (n = 360,000). TAMRA-labeled TCR probe fluorescence, biochemical. inhibition, % at 9.4 µM; in the data active = inhibition above about 19%;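 also: recombinant mutant TCR 2C K166C tagged with TAMRA read by polarization; 0% = receptor in buffer alone and 100% = receptor with positive control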
# mABHD4 FP: inhibitors of mouse ABHD4; Q8VD66; purified mABHD4, FP-Rh probe fluorescence polarization; inhibition, % at 8.92 µM; actives 0.54% (n = 370,000); AID 720543;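 active = inhibition exceeding the mean over every tested compound plus 3 SD, cut at about 30% in these data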;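 also: 0% = plate median of compound wells and 100% = S159A mutant with DMSO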
#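 system = mouse ABHD4 enzyme, wild type | medium = HEPES pH 7.0, NaCl, Pluronic buffer | also added = FP-Rh probe | incubation = Enzyme–compound pre-incubation 45 min, then probe 60 min, both 25 °C | technique = fluorescence polarization, excitation 525 nm, emission 598 nm, BODIPY TMR filters | controls = S159A mutant high control, sample median low control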
# pPAFAH confirm: pPAFAH (human) inhibition, confirmed; shares compounds with pPAFAH FP inh; recombinant pPAFAH, FP-Rh probe fluorescence polarization; inhibition, % at 3.39 µM; actives 72% (n = 2,300);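 active = mean inhibition of the triplicate above the hit cutoff set for the earlier primary screen, cut at about 25% in these data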;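 also: 0% = enzyme with DMSO and 100% = wells lacking pPAFAH enzyme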
# Starred values were filed as active, the others as inactive; . = not tested or not shown.
SMILES,pPAFAH FP inh,SIAE primary,HTRA1 inhibitor,TCR CD3 inh,mABHD4 FP,pPAFAH confirm
CN1CCN(CCCN2c3ccccc3Sc3ccc(C(F)(F)F)cc32)CC1,37.5*,4.4,9.7,2.2,29.0,30.3*
Cc1cc(=O)n2[nH]c(-c3ccsc3-n3c(C)ccc3C)cc2n1,42.2*,-5.2,30.0,15.7,13.4,10.7
Cc1oc(-c2ccc(F)cc2)cc1-c1nn2c(-c3ccoc3C)nnc2s1,35.5*,2.0,9.9,5.3,14.1,16.6
CCn1cnc2cc(NCc3ccc(OC)cc3)ccc21,0.0,-1.4,-0.1,-5.5,6.5,.
Cc1nn(-c2ccc(Br)cc2)c(=O)c2ccccc12,51.1*,6.7,-2.5,0.6,6.7,3.1
CCCCCC(=O)Nc1cc2[nH]c(=O)cc(COC)c2cc1C,10.9,-1.7,-1.8,-5.8,9.1,.
COc1ccc(-n2cc(-c3ccccc3)c3c(NN4CCOCC4)ncnc32)cc1,20.5,-5.0,-8.2,-12.6,-7.5,.
CN(Cc1cc([N+](=O)[O-])c2cccnc2c1O)C1CCCCC1,-4.6,.,.,.,.,.
O=C(c1ccc(Cl)c(S(=O)(=O)N2CCc3ccccc32)c1)N1CCN(c2ccccc2O)CC1,37.3*,1.9,-24.3,-4.9,2.9,19.6
N=C1/C(=C\c2ccc(-c3cccc(Cl)c3)o2)C(=O)N=C2SC=C(c3ccccc3)N12,42.7*,2.3,-56.4,-5.6,-21.6,39.6*
COc1cccc(CCNC(=O)CCc2nc(-c3ccccc3F)no2)c1,.,-1.7,.,.,-0.2,.
C[C@H]1COc2cccc(N3CCSCC3)c2S(=O)(=O)N1C,.,-3.7,.,.,4.0,.
CCN(CC)c1nc(N)c2c(N)n(-c3ccccc3C)c(=S)c(C#N)c2c1C#N,46.5*,2.4,32.8,1.1,11.1,30.7*
COc1ccc(S(=O)(=O)N2CCOCC2)cc1C(=O)NCc1ccccc1CN1CCCC1,0.6,-2.9,2.2,-4.1,8.2,.
Cc1cnc(CNC(=O)c2ccc3sc([C@H]4C[C@H](O)[C@@H](CO)O4)nc3c2)cn1,.,-7.3,.,6.8,-11.0,.
O=C(NCCCN1CCOCC1)c1ccc(NS(=O)(=O)c2ccccc2)cc1,3.3,-1.7,-4.1,-2.2,9.3,.
CCOc1ccc(C2Nc3cccc4cccc(c34)N2)cc1OC,-2.2,11.2,-1.5,3.0,4.4,.
CC1=NN(c2ccccc2)C(=O)/C1=C/c1c(O)n(-c2ccc(F)c(Cl)c2)[nH]c1=O,74.7*,.,.,.,.,47.0*
O=S(=O)(Nc1ccc(N=Nc2ccccc2)cc1)c1ccccc1,67.1*,8.4,-6.2,-1.3,-33.0,70.3*
COc1ccc(C(=O)OCCN2CCN(C3CN(Cc4cn(Cc5ccccc5Cl)nn4)S(=O)(=O)C3)CC2)cc1OC (stereo not drawn),.,1.0,.,.,3.2,.
S=C(NCCN1CCOCC1)N/N=C/c1cccs1,3.4,5.9,-8.1,-1.7,0.7,.
C=CC(C)(C)c1c(O)c(CC=C(C)C)c(O)c2c(=O)c3ccc(O)c(O)c3oc12,45.4*,.,36.5*,.,.,49.3*
COc1cc2c(cc1OC)C(c1ccccc1C)CC(=O)N2 (stereo not drawn),67.2*,-0.6,10.0,-1.5,-4.4,3.5
CCCCCCCCCCCCN1[C@@H](CC(=O)O)c2cc(F)ccc2S1(=O)=O,47.6*,-8.7,-81.2,-3.6,-8.6,34.4*
Cc1cc(C)nc(N/N=C/C2=C(N3CCOCC3)C(=C/c3ccccc3)/CC2)n1,64.6*,9.5,0.4,5.1,14.7,82.3*
SMILES,pPAFAH FP inh,SIAE primary,HTRA1 inhibitor,TCR CD3 inh,mABHD4 FP,pPAFAH confirm
O=C(OC12CCCN(C1)/C(=C/c1ccncc1)C2)c1ccccc1 (stereo not drawn),.,10.8,.,.,2.3,.
Cc1ccc(/C=C2\SC(=S)N(CCCC(=O)Nc3ccccc3C(=O)O)C2=O)cc1,1.0,-3.1,-2.5,-5.1,3.2,.
O=C(Nc1ccccc1)N(CCc1nc2ccccc2[nH]1)C1CCCC1,-5.5,3.4,1.2,2.8,3.0,.
COc1ccc(CCNC(=O)Cc2ccc(NC3=NC4CS(=O)(=O)CC4S3)cc2)c(OC)c1 (stereo not drawn),36.4*,9.4,-4.0,-6.8,6.8,0.6
CCCc1cc2c(-c3ccccc3)cc(=O)oc2cc1OCc1ccc(C(=O)O)o1,53.8*,-13.9,-61.0,-3.6,-4.2,47.5*
Cc1ccc(N2CCN(C(C(=O)Nc3c(C)cccc3C)c3cc4ccccc4o3)CC2)cc1 (stereo not drawn),.,6.2,.,2.4,2.7,.
Nc1cc(C(=O)O)c(N)c2c1C(=O)c1ccccc1C2=O,74.0*,.,82.0*,.,.,53.7*
CCOc1ccc(N2CC(C(=O)Nc3ccccc3OC)CC2=O)cc1 (stereo not drawn),0.0,-2.9,-0.7,3.7,-1.0,.
COCCN=C1Sc2nc3cc(C)c(C)cc3cc2CN1Cc1cccs1,1.7,-11.4,-7.0,-4.1,5.7,.
COC(=O)[C@]1(Cc2ccccc2)NC=C(C(=O)c2ccc(F)cc2)[C@@H]1c1ccccc1,.,1.6,.,6.5,4.0,.
CCOc1ccc(Nc2nc(NCC3CCCO3)c3ccccc3n2)cc1 (stereo not drawn),67.5*,4.7,8.2,-1.3,28.3,55.4*
Clc1ccc(-c2nnc(N3CCCC3)nn2)cc1,49.8*,8.1,0.0,7.3,7.8,6.7
N#CC1=C(N)C2=C(N3CCCCC3)CCCC2C1(C#N)C#N (stereo not drawn),38.0*,.,35.1,.,.,4.8
CCOc1ccc2nc3cc(NCc4ccc(OC)cc4)ccc3c(N)c2c1,38.5*,.,26.1,.,.,11.1
O=C(Nc1cccc(-c2csc(Nc3ccc(Cl)cc3)n2)c1)c1cccc(C(F)(F)F)c1,21.9,13.5,13.3,1.5,-6.5,.
Nc1ccccc1C(=O)/C=C/c1ccc2c(c1)OCO2,1.9,1.0,-18.7,0.7,-4.0,.
Cc1ccsc1CNC(=O)C1(C)CCN1C(C)C (stereo not drawn),.,6.6,.,-1.7,4.5,.
Cc1cnc(CNc2nc3cc(-c4ccccc4C)sc3c(=O)n2C)cn1,.,-17.6,.,7.5,-8.9,.
COC(=O)c1cc(-c2ccc(C)c3ccccc23)c(=O)n2c1CCC2,.,-6.0,.,.,-5.1,.
COC(=O)[C@]12C[C@H](CC(=O)NCc3ccc(C)o3)C(=O)N(Cc3ccc(Cl)cc3Cl)C1=C[C@H](C(C)(C)C)O[C@@H]2C,.,-7.5,.,.,-12.8,.
Brc1ccc2c(c1)OCCOCCOc1cc(Br)ccc1OCCOCCOCCO2,68.2*,.,-28.9,.,.,59.5*
CCCCCn1nnnc1C1(C)CCCC(=O)N1Cc1ccco1 (stereo not drawn),.,3.2,.,.,4.5,.
Cc1cccc(NC(=O)CN2CCN(C(=O)CNC(=O)Cc3cccc4ccccc34)CC2)c1C,47.9*,-1.5,4.1,-2.4,0.3,4.0

# Screening results deposited in PubChem by The Scripps Research Institute Molecular Screening Center.
